Assay outcomes: PubChem BioAssay, several laboratories
APP 5'UTR act: activates APP 5'UTR luciferase reporter | SH-SY5Y APP 5'UTR luciferase reporter, luminescence; zero percent = DMSO vehicle wells | activation, % at 2 µM | 190,000 tested, 1% active | AID 1276;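 active = activation above a set limit, based on mean plus 3 SD of controls, cut at about 140% in these data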
p97 ATPase inh: inhibitors of human p97 ATPase | P55072 | recombinant p97 ATPase, Kinase-Glo ATP luminescence, 3 h | inhibition, % at 8 µM | 220,000 tested, 0.42% active | AID 1481; in the data active = inhibition above about 15%;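 also: 0% = DMSO vehicle and 100% = wells lacking enzyme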
STAT1 act: STAT1 signaling activation | NIH 3T3 STAT1-luciferase reporter, IFN-gamma, luminescence; 100% = IFN-gamma alone, no compound | AID 932 | activation (% of control), % at 5.5 µM | 200,000 tested, 2.6% active;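 active = activation above the screen-wide mean activation plus 3 SD, cut at about 130% in these data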;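 also: raw ratio to IFN-gamma control signal so 100% means no change and 0% no light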
Wee1 stabilizer: human Wee1 degradation inhibition, primary screen. HeLa Luc-Wee1K328M stability, luciferase luminescence; 100% = proteasome inhibitor MG132 effect. reporter increase, % at 5 µM. 220,000 tested, 1.2% active;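 active = activation above the mean of all tested compounds plus 3 SD, set per screening run, cut at about 8.8% in these data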;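 also: cells exposed to compound for 20 h before luminescence read; 0% = DMSO alone and 100% = MG132 at 30 µM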
NF-kB neuron act: NF-kB expression increase, human neuronal cells. NF-kB reporter expression; active compounds read high. fold change at 12.5 µM. 190,000 tested, 1.6% active; in the data active = fold change above about 3.3
MDM2 E3 inh: inhibitors of human Mdm2 E3 ubiquitin ligase. signal enhancement, % at 5 µM. cell-based MDM2 ubiquitination luciferase reporter, 2 h; 0 = plate control, 100 = twice control, blank-subtracted. AID 1230. 210,000 tested, 0.11% active. Q00987;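 active = signal enhancement of 30% or more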;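 also: luminescence tracks abundance of the self-degrading MDM2-luciferase fusion protein; higher signal means inhibition of MDM2 E3 ligase activity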
Target sequence (Q00987 whole entry, looked up, the tested form may be a part): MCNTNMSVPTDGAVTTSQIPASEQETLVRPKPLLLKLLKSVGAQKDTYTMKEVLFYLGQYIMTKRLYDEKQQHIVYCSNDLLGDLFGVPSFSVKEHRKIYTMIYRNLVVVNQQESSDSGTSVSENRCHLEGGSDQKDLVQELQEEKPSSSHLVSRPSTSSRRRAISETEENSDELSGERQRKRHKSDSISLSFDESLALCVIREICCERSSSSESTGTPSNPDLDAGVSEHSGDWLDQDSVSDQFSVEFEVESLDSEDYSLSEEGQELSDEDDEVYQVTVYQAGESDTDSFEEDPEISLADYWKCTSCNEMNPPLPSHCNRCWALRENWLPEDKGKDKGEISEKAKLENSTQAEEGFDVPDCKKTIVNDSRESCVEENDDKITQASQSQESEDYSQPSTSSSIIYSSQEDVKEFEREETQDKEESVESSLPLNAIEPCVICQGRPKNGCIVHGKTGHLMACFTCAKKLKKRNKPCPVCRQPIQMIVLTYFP
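Test system: stable mammalian line carrying autodegrading MDM2–luciferase fusion reporter; quantity: 2000 cells in each well; times: 4 h cell settling then 2 h compound exposure, 37 °C; detection: luminescence with SteadyLite reagent, 15 min at room temperature; evaluation: percent signal gain over controls, blank-subtracted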
The depositor's hits bear a star; nt = no result given. An excerpt weighted towards active compounds, which were near 4.6% of everything screened.

SMILES	APP 5'UTR act	p97 ATPase inh	STAT1 act	Wee1 stabilizer	NF-kB neuron act	MDM2 E3 inh
O=C(CNC(=O)c1cccs1)OCC(=O)c1ccccc1Cl	-4.1	7.0	107.3	-1.5	1.17	-12.5
O=C(COC(=O)CNC(=O)C1CCCCC1)Nc1ccc(Cl)cc1F	-6.3	-8.5	97.1	-0.9	1.25	-9.5
Cc1ncc(CO)c(/C=N/N=C/c2ccccc2O)c1O	64.2	7.3	109.5	-2.8	3.57*	-15.0
Cc1nc(C)c(-c2csc(Nc3cccc(O)c3)n2)s1	165.7*	7.1	94.9	4.6	4.32*	-3.4
N/C(=N\OC(=O)c1ccc(Cl)c(Cl)c1)c1ccccn1	140.4*	-1.1	131.2*	-0.3	4.55*	-40.5
S=C(c1ccc(-c2ccc(Br)cc2)o1)N1CCOCC1	nt	1.4	nt	10.1*	nt	-6.6
COc1cc(/C=C/C(=O)CC(=O)/C=C/c2ccc(O)c(OC)c2)ccc1O	-11.0	4.7	99.1	2.3	7.39*	nt
CC(=O)c1cccc(NC(=S)NC(=O)c2ccc(C)cc2Cl)c1	-2.1	1.7	131.1*	1.6	1.7	-3.6
Cc1cc(-c2nc3ncccc3o2)ccc1N	43.4	0.4	138.6*	-0.3	1.8	-10.6
O=C(NCC1OCCc2ccccc21)c1cc(COc2c(F)cccc2F)on1 (stereo not drawn)	4.0	0.6	113.8	-1.8	1.37	-20.3
COc1cccc(NC(=O)Nc2ccc(C)c(Cl)c2)c1	54.7	-6.7	132.6*	0.2	1.98	-2.3
CC(C)(O)c1cc(=O)sc2nc3ccccc3n12	78.1	3.4	133.8*	-1.9	3.59*	-21.7
COC(=O)CSc1ccc(S(=O)(=O)N2CCOCC2)cc1[N+](=O)[O-]	13.2	1.0	96.8	9.3*	0.97	-14.9
COCCn1c(C)cc(C(=O)COC(=O)c2cc3c(s2)CCC3)c1C	17.5	-3.0	135.9*	2.4	1.03	-14.3
CCCCCC(=O)N/N=C/c1ccc(N(C)C)cc1	16.8	4.6	134.0*	0.3	1.9	nt
O=C(CCc1ccc(S(=O)(=O)N2CCOCC2)cc1)Nc1ccc2c(c1)OCCO2	nt	3.6	nt	-1.2	nt	-19.2
O=C(COC(=O)CC1CCCC1)Nc1cc2c(cc1Cl)C(=O)c1ccccc1C2=O	74.5	-3.4	129.0*	4.5	2.48	-16.7
COc1ccc(NC(=O)CC2SC(=O)NC2=O)cc1 (stereo not drawn)	-1.0	3.4	99.2	0.3	1.08	-8.0
O=C(/C=C/c1ccc(Cl)cc1)NC(=S)Nc1ccccc1C(=O)O	nt	-6.7	nt	-1.7	nt	-5.6
Cn1c(NC(=O)c2cccnc2)nc2ccccc21	73.6	-2.9	147.7*	-1.5	2.17	-20.5
C/C(=N\OC(=O)c1ccc(Cl)cc1)c1sc(-c2ccccc2)nc1C	-1.1	0.5	112.1	-0.6	4.43*	-7.8
CC(=O)Nc1ccc(S(=O)(=O)N2CCN=C2SCc2cccnc2)cc1	-9.2	6.0	85.6	0.7	0.81	32.3*
CC(c1cccs1)N(C)Cc1nc(CCc2ccccc2)no1 (stereo not drawn)	0.1	-1.2	103.1	-2.6	1.33	-10.8
CC(=O)Nc1ccc(-c2csc(NCc3ccco3)n2)cc1	116.0	-1.3	137.1*	0.8	3.69*	-3.9
Cc1nc2c(ccc3nc(NC(=O)C4CC4)sc32)s1	25.1	5.2	155.7*	2.6	4.73*	-29.0
SMILES	APP 5'UTR act	p97 ATPase inh	STAT1 act	Wee1 stabilizer	NF-kB neuron act	MDM2 E3 inh
CCCCOc1nc(N2CCOCC2)nc(C)c1[N+](=O)[O-]	nt	-1.6	nt	0.9	nt	-6.3
CC(=O)CCc1c(C)nc2ccc(C)cc2c1Cl	24.0	3.2	123.1	3.3	1.5	7.8
CSCC[C@H](NC(=O)Nc1ccc(Oc2ccccc2)cc1)C(=O)O	nt	4.9	nt	0.1	nt	-19.1
CCOC(=O)C1=C(CSc2nc(-c3ccccc3)ccc2C#N)OC(N)=C(C#N)C1c1cccnc1 (stereo not drawn)	43.2	2.9	107.3	1.3	3.84*	-8.8
CCn1c(C)nc2cc(C(=O)NNC(=O)c3ccc(Cl)nc3)ccc21	-5.2	6.1	99.6	0.6	1.53	-7.5
O=C(N/N=C/c1cc(Br)cs1)c1ccc2c(c1)OCCO2	nt	6.4	nt	5.4	nt	-28.2
CCCn1nnc(NC(=O)c2ccc(OCC)c(Cl)c2)n1	14.1	-7.2	93.9	-0.6	1.2	-16.9
